Test results reported in ChEMBL document CHEMBL3098083, “Curcumin glucuronides: assessing the proliferative activity against human cell lines” (Bioorg Med Chem, 2014).

Assays:
[1] = Antiproliferative activity against human KBM5 cells after 72 hrs by MTT assay; format: functional, cell-based; settings: KBM5, 72 h
Outline: (§1)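 Cells seeded at 5 × 10^3 per well in triplicate and exposed to 1, 5, 10, 25, 50, 100 or 200 μM for 72 h at 37 °C. MTT was added for 2 h, then SDS/DMF extraction buffer overnight, and A570 was read. Results are % viability, mean ± SD. Media: KBM-5 in IMDM/15% FBS; Jurkat and U266 in RPMI 1640; A549 in DMEM/10% FBS; all with penicillin/streptomycin.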

KBM5 [2] = assay: Inhibition of TNF-induced NF-kappaB activation in human KBM5 cells at 25 uM preincubated for 4 hrs followed by TNF addition measured after 30 mins by EMSA relative to control; format: cell-based
Outline: (§2)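 KBM-5 cells (IMDM, 15% FBS) were pretreated 4 h, then stimulated with bacteria-derived human recombinant TNF at 0.1 nM for 30 min. Nuclear extracts (15 μg protein) were incubated with 16 fmol 32P-labelled 45-mer HIV-LTR NF-κB oligonucleotide for 30 min at 37 °C. Complexes were resolved on 6.6% native polyacrylamide gels, and bands were quantified by phosphorimaging.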

KBM5 [3] = assay: Inhibition of TNF-induced NF-kappaB activation in human KBM5 cells at 10 uM preincubated for 4 hrs followed by TNF addition measured after 30 mins by EMSA relative to control; format: cell-based; outline: as §2
A549 = assay: Antiproliferative activity against human A549 cells after 72 hrs by MTT assay; format: functional, cell-based; settings: A549, 72 h; outline: as §1
Jurkat = assay: Antiproliferative activity against human Jurkat cells after 72 hrs by MTT assay; format: functional, cell-based; outline: as §1
[4] = Antiproliferative activity against human U266 cells after 72 hrs by MTT assay; format: functional, cell-based; settings: U-266, 72 h; outline: as §1
KBM5 [5] = assay: Inhibition of TNF-induced NF-kappaB activation in human KBM5 cells at 50 uM preincubated for 4 hrs followed by TNF addition measured after 30 mins by EMSA relative to control; format: cell-based; outline: as §2

## COc1cc(/C=C/C(O)=C/C(=O)/C=C/c2ccc(O[C@@H]3O[C@H](C(=O)O)[C@@H](O)[C@H](O)[C@H]3O)c(OC)c2)ccc1O
[1]
  IC50: > 200 µM
KBM5 [2]
  fold change (FC): 5.3
KBM5 [3]
  fold change (FC): 5.3
A549
  IC50: > 200 µM
Jurkat
  IC50: > 200 µM
[4]
  IC50: > 200 µM
KBM5 [5]
  fold change (FC): 5.1

## COc1cc(/C=C/C(=O)/C=C(O)/C=C/c2ccc(O[C@@H]3O[C@H](C(=O)O)[C@@H](O)[C@H](O)[C@H]3O)c(OC)c2)ccc1O[C@@H]1O[C@H](C(=O)O)[C@@H](O)[C@H](O)[C@H]1O
[1]
  IC50: > 200 µM
KBM5 [2]
  fold change (FC): 5.6
KBM5 [3]
  fold change (FC): 5.6
A549
  IC50: > 200 µM
Jurkat
  IC50: > 200 µM
[4]
  IC50: > 200 µM
KBM5 [5]
  fold change (FC): 5.5

## COc1cc(/C=C/C(=O)CC(=O)/C=C/c2ccc(O)c(OC)c2)ccc1O [CURCUMIN]
[1]
  IC50: 3.84 µM
KBM5 [2]
  fold change (FC): 1
KBM5 [3]
  fold change (FC): 3
A549
  IC50: 17.3 µM
Jurkat
  IC50: 4.29 µM
[4]
  IC50: 7.57 µM
KBM5 [5]
  fold change (FC): 0.8
